Here are results for one molecule from publication PMC5704914 (Biochemistry, 2017).

For this experiment, the system named is α11.2 AAs 1506-1871. In words: Yeast two-hybrid interaction of α-actinin-1 fragments with α11.2 C-terminus. The experiment is classed as binding, rabbit. The note with it: α-actinin-1 prey in pGADT7; X-α-Gal. The gist of the method:
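Bait plasmids (α11.2 C-terminal fragments) and α-actinin-1 full-length or fragment prey (Gal4 activation domain, pGADT7) were co-transformed into Y2H Gold yeast. Co-transformants were selected on Leu−/Trp− plates with X-α-Gal, then colonies were replated onto Leu/Trp/His/Ade quadruple-dropout plates plus X-α-Gal to score interaction.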

B1: SR234EF: C-terminal four EF hands preceded by three spectrin repeats of α-actinin-1 (AAs 391-892) (protein)
chain: RLDHLAEKFRQKASIHEAWTDGKEAMLRQKDYETATLSEIKALLKKHEAFESDLAAHQDRVEQIAAIAQELNELDYYDSPSVNARCQKICDQWDNLGALTQKRREALERTEKLLETIDQLYLEYAKRAAPFNNWMEGAMEDLQDTFIVHTIEEIQGLTTAHEQFKATLPDADKERLAILGIHNEVSKIVQTYHVNMAGTNPYTTITPQEINGKWDHVRQLVPRRDQALTEEHARQQHNERLRKQFGAQANVIGPWIQTKMEEIGRISIEMHGTLEDQLSHLRQYEKSIVNYKPKIDQLEGDHQLIQEALIFDNKHTNYTMEHIRVGWEQLLTTIARTINEVENQILTRDAKGISQEQMNEFRASFNHFDRDHSGTLGPEEFKACLISLGYDIGNDPQGEAEFARIMSIVDPNRLGVVTFQAFIDFMSRETADTDTADQVMASFKILAGDKNYITMDELRRELPPDQAEYCIARMAPYTGPDSVPGALDYMSFSTALYGESDL
modifications: left off: Gal4 activation domain, end not stated, kept
B1: the “interaction of α-actinin-1 polypeptide with α11.2 AAs 1506-1871 (Y2H)” value is on record as “consistently strong interaction readouts”.
